Experiments:
[1] = tested on: Trypanosoma brucei brucei; test: Anti-parasitic activity against bloodstream form of Trypanosoma brucei brucei Lister 427 after 72 hrs by resazurin-based assay; format: functional; details: Lister 427, 72 h
Procedure, shortened: (§1)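 Bloodstream-form T. brucei, modified resazurin-based viability assay. EC50 is the arithmetic mean of at least two independent determinations, each run in triplicate.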

[2] = Selectivity index, ratio of CC50 for human THP1 cells to EC50 for anti-parasitic activity against bloodstream form of Trypanosoma brucei brucei Lister 427; format: toxicity; details: THP-1 cells, read-out: Ratio CC50/EC50
Procedure, shortened: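 SI = CC50 in PMA-differentiated THP-1 macrophages (MTT) divided by the antiparasitic EC50.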

[3] = tested on: Trypanosoma brucei brucei; test: Anti-parasitic activity against bloodstream form of Trypanosoma brucei brucei Lister 427 at 10 uM after 72 hrs by resazurin-based assay relative to control; format: functional; details: Lister 427, 72 h; procedure, shortened: as §1
[4] = Cytotoxicity against human THP1 cells by MTT assay; format: cell-based; details: THP-1 cells
Procedure, shortened: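 THP-1 cells differentiated to macrophages with PMA, viability read by colorimetric MTT. CC50 and NOAEL are the arithmetic mean of at least two independent determinations, each run in triplicate.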

[5] = tested on: Trypanosoma cruzi; test: Anti-parasitic activity against Trypanosoma cruzi Y promastigotes infected in HG39 cells at 10 uM by qPCR analysis relative to control; format: functional, cell-based; details: in the assay text read “trypomastigotes” for “promastigotes”
Procedure, shortened: (§2)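 Confluent HG39 cells (3 x 10^6 per well) infected at a 1:1 ratio with blood-derived T. cruzi Y strain trypomastigotes. Growth inhibition was read as parasite gDNA by TaqMan probe-based quantitative real-time PCR.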

[6] = Cytotoxicity against human A549 cells assessed as cell growth at 10 uM by Cell titer-Glo assay relative to control; format: cell-based; details: read-out: Activity
Procedure, shortened: (§3)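 A549 and WI-38 cells grown in DMEM with 10% v/v FCS, streptomycin 100 µg/ml and penicillin G 100 U/ml. Cell number read as cellular ATP by CellTiter-Glo luminescence. Growth 60–100% scored non-cytotoxic, 0–60% cytostatic, below 0 cytotoxic.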

[7] = Cytotoxicity against human […] cells assessed as cell growth at 10 uM by Cell titer-Glo assay relative to control; format: cell-based; details: WI-38 cells, read-out: Activity; procedure, shortened: as §3
[8] = tested on: 786-0; test: Mitochondrial toxicity in human 786-O cells at 10 uM by mitotracker red chloromethyl-Xrosamine staining based-uptake method relative to control; format: cell-based; details: 786-0, 10 µM
Procedure, shortened: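 786-O renal carcinoma cells kept in RPMI-1640 with 2 mM glutamine, 10% v/v FCS, streptomycin 100 µg/ml and penicillin G 100 U/ml. Mitochondrial toxicity monitored by MitoTracker Red CMXRos uptake with high-content imaging.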

[9] = biological target: Aurora kinase B (Homo sapiens, UniProt Q96GD4); test: Inhibition of N-terminal-GST-tagged recombinant full length human Aurora B expressed in baculovirus infected Sf9 cells at 10 uM using native Swine Myelin Basic Protein as substrate measured after 60 mins by ADP-Glo assay relative to control; details: probe native Swine Myelin Basic Protein
Chain of Aurora kinase B (Q96GD4 whole entry): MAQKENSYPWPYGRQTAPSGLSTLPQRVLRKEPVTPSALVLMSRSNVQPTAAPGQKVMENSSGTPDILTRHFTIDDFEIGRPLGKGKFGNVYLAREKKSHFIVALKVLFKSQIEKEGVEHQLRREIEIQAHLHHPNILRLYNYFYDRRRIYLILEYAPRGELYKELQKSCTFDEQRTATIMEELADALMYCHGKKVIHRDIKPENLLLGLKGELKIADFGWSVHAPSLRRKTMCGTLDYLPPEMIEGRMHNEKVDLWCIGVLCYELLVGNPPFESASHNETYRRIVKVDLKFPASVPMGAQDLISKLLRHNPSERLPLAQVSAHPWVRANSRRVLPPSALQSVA
Procedure, shortened: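 Aurora B kinase activity measured by ADP-Glo, which detects ADP formed through a coupled luciferase luminescence read-out.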

[10] = biological target: hERG (KCNH2) (Homo sapiens, UniProt Q12809); test: Inhibition of human ERG at 10 uM by Tracer Red dye based fluorescence polarization assay relative to control; details: probe Tracer Red dye
Chain of hERG (KCNH2) (Q12809 whole entry): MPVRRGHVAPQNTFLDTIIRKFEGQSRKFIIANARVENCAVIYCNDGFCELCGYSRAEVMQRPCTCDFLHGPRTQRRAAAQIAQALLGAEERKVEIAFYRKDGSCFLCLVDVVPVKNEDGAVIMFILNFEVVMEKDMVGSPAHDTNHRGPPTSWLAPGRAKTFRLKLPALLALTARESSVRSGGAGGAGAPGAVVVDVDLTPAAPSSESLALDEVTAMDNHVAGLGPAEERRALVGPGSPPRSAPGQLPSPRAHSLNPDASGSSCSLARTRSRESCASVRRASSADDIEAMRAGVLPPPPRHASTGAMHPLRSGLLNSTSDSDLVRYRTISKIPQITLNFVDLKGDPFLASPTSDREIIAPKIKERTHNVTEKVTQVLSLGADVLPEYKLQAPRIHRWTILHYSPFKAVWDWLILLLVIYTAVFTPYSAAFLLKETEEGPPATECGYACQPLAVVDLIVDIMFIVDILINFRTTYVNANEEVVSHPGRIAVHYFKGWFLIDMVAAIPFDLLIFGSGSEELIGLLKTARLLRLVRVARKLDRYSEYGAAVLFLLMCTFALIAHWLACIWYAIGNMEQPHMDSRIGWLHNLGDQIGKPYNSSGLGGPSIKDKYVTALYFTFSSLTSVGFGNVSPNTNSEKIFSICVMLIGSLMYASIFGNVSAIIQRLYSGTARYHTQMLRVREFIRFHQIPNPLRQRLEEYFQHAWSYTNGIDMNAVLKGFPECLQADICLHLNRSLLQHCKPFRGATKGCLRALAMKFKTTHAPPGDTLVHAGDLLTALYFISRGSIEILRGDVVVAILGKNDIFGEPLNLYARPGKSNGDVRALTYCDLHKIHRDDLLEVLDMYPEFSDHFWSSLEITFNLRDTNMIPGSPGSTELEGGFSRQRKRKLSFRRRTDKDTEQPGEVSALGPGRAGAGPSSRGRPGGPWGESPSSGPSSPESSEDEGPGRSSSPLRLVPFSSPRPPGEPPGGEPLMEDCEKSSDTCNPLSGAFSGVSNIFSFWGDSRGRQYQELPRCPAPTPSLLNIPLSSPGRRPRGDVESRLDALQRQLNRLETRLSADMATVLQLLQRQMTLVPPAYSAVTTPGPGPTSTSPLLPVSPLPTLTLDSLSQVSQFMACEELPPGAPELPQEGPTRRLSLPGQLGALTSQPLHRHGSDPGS

[11] = biological target: T1, CYP1A2 (Homo sapiens, UniProt P05177); test: Inhibition of human CYP1A2 expressed in baculovirus-infected insect cells at 10 uM using Luciferin-1A2 as substrate in presence of NADPH by P450-Glo luminescence assay relative to control; format: ADME; details: probe Luciferin-1A2
T1 sequence (P05177 whole entry): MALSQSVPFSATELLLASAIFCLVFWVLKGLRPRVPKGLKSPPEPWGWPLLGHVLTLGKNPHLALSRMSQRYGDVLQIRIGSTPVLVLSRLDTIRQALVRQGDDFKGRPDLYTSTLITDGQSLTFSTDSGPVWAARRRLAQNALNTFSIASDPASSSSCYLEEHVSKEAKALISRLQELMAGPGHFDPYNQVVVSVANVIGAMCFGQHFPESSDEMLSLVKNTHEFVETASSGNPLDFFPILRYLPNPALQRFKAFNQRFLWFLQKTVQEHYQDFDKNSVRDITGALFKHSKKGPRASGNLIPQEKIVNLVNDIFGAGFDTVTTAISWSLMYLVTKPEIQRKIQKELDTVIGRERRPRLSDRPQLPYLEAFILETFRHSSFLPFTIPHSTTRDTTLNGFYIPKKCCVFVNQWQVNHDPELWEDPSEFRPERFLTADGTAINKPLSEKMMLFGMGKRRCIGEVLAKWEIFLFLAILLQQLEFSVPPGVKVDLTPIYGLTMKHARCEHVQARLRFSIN
Procedure, shortened: (§4)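 CYP enzymes as microsomal preparations from baculovirus-infected insect cells, run on the P450-Glo luminogenic substrate platform. A fall in light output indicates inhibition.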

[12] = biological target: CYP2C9 (Homo sapiens, UniProt P11712); test: Inhibition of human CYP2C9 expressed in baculovirus-infected insect cells at 10 uM using Luciferin-H as substrate in presence of NADPH by P450-Glo luminescence assay relative to control; details: probe Luciferin-H
Chain of CYP2C9 (P11712 whole entry): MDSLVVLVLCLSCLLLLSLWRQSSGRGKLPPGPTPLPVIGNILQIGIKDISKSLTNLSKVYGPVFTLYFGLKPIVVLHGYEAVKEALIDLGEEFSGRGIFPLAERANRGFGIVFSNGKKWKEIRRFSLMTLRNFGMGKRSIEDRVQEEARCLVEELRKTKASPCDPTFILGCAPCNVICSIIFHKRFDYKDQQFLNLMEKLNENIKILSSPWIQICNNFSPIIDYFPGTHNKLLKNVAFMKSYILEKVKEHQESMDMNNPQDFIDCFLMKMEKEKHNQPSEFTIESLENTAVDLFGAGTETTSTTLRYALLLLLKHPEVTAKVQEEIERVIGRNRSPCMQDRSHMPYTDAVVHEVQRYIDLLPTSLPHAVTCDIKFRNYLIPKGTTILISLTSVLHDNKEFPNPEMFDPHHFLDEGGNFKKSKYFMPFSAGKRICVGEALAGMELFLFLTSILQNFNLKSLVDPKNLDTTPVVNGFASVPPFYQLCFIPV

[13] = biological target: CYP2C19 (Homo sapiens, UniProt P33261); test: Inhibition of human CYP2C19 expressed in baculovirus-infected insect cells at 10 uM using Luciferin-H EGE as substrate in presence of NADPH by P450-Glo luminescence assay relative to control; format: ADME; details: probe Luciferin-H EGE; procedure, shortened: as §4
Chain of CYP2C19 (P33261 whole entry): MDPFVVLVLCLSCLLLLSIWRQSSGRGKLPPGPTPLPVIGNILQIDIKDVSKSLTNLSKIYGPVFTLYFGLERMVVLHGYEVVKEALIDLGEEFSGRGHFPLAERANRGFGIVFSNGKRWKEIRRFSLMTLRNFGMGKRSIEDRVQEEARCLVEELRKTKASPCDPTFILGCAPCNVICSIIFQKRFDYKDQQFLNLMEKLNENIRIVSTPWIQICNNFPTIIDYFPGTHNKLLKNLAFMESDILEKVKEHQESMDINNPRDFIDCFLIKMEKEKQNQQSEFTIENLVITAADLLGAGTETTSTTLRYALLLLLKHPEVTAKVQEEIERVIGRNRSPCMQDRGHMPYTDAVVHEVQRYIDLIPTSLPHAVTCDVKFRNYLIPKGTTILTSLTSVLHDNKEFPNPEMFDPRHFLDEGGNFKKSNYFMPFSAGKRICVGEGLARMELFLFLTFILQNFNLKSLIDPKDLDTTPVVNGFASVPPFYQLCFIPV

[14] = biological target: CYP2D6 (Homo sapiens, UniProt P10635); test: Inhibition of human CYP2D6 expressed in baculovirus-infected insect cells at 10 uM using Luciferin-ME EGE as substrate in presence of NADPH by P450-Glo luminescence assay relative to control; format: ADME; details: probe Luciferin-ME EGE; procedure, shortened: as §4
Chain of CYP2D6 (P10635 whole entry): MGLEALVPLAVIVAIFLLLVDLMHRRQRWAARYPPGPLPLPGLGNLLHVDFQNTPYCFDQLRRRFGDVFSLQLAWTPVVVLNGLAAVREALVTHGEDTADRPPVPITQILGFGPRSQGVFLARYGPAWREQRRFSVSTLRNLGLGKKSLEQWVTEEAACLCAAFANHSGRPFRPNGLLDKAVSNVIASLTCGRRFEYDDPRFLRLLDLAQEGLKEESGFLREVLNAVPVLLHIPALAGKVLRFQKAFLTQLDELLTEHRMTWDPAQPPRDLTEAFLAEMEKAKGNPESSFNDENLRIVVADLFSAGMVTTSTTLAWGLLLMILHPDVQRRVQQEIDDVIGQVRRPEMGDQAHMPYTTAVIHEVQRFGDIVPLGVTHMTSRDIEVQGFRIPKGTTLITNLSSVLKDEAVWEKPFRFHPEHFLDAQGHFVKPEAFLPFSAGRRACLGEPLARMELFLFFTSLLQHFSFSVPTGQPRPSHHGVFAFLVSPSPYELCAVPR

[15] = biological target: CYP3A4 (Homo sapiens, UniProt P08684); test: Inhibition of human CYP3A4 expressed in baculovirus-infected insect cells at 10 uM using Luciferin-PFBE as substrate in presence of NADPH by P450-Glo luminescence assay relative to control; format: ADME; details: probe Luciferin-PFBE
Chain of CYP3A4 (P08684 whole entry): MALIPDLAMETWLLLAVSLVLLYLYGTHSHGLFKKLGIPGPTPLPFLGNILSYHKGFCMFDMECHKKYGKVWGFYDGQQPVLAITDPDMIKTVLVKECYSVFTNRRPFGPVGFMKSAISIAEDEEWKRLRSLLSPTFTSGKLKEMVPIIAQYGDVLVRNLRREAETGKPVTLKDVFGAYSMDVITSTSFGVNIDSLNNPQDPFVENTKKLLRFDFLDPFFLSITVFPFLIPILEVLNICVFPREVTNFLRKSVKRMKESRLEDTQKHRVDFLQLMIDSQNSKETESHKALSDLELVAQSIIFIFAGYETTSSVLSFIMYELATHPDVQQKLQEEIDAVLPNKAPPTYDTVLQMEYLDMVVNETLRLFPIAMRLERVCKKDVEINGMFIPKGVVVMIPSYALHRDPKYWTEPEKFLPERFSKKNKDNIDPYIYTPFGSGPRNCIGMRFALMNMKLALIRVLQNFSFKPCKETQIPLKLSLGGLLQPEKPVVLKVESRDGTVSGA

[16] = Lipophilicity, log P of the compound; format: physicochemical; details: octanol/water
[17] = tested on: Trypanosoma cruzi; test: Anti-parasitic activity against Trypanosoma cruzi Y promastigotes infected in HG39 cells by qPCR analysis; format: functional, cell-based; details: in the assay text read “trypomastigotes” for “promastigotes”; procedure, shortened: as §2
[18] = tested on: Leishmania infantum; test: Anti-parasitic activity against Leishmania infantum amastigotes infected in human THP1 cells at 50 uM after 5 days by Giemsa staining based assay relative to control; format: functional, cell-based; details: THP-1, 120 h
Procedure, shortened: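 Intracellular L. infantum amastigotes in host cells, imaged by high-content automated imaging. Host cell number, infected cells and parasites per infected cell were counted. Infection Ratio = infected cells / total cells.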

SMILES | EC50 [1] | inhibition at 1 h, 10 µM [9] | inhibition at 10 µM [11] | inhibition at 10 µM [12] | inhibition at 10 µM [13] | inhibition at 10 µM [14] | inhibition at 10 µM [15] | logP [16] | selectivity ratio [2] | inhibition at 10 µM [3] | CC50 [4] | inhibition at 10 µM [5] | viability at 10 µM [6] | viability at 10 µM [7] | Activity [8] | inhibition at 10 µM [10] | also measured
COc1cccc(-c2oc3cc(OC)ccc3c(=O)c2O)c1 | 1.14 µM | – | – | – | – | – | – | – | 8 | – | – | – | – | – | – | – | –
COc1cccc(-c2oc3ccc(OC)cc3c(=O)c2O)c1 | 1.43 µM | – | – | – | – | – | – | – | 10 | – | – | – | – | – | – | – | –
COc1cccc(/C=C/C(=O)c2ccccc2O)c1 | 1.3 µM | -6.6% | 85.6% | 17.1% | 76.2% | -8.4% | -1.4% | 3.94 | ≥ 19 | 100% | > 25 µM | 46% | 105% | 118% | 6.2% | 11.3% | inhibition at 50 µM [18]: 11%
COc1ccc(-c2oc3cc(OC)ccc3c(=O)c2O)cc1 | 1.1 µM | – | – | – | – | – | – | – | 9 | – | – | – | – | – | – | – | –
C=CC(C)(C)c1cc(/C=C/C(=O)c2ccc(O)cc2)c(OC)cc1O [LICOAGROCHACONE A] | – | – | – | – | – | – | – | 4.74 | – | – | – | – | – | – | – | – | –
CCCCCCCCCCCCCCCCOP(=O)([O-])OCC[N+](C)(C)C [MILTEFOSINE] | – | – | – | – | – | – | – | – | – | – | – | – | – | – | – | – | EC50 [18]: 2.65 µM
CC1CS(=O)(=O)CCN1/N=C/c1ccc([N+](=O)[O-])o1 (centres undefined) [NIFURTIMOX] | – | – | – | – | – | – | – | – | – | – | – | – | – | – | – | – | EC50 [5]: 2.2 µM

More lines, main results first:

EC50 [1] | inhibition at 1 h, 10 µM [9] | inhibition at 10 µM [11] | inhibition at 10 µM [12] | inhibition at 10 µM [13] | inhibition at 10 µM [14] | inhibition at 10 µM [15] | logP [16] | SMILES | selectivity ratio [2] | inhibition at 10 µM [3] | CC50 [4] | inhibition at 10 µM [5] | viability at 10 µM [6] | viability at 10 µM [7] | Activity [8] | inhibition at 10 µM [10] | also measured
– | 107% | 85.2% | 25.8% | 47.3% | 79.6% | 6.2% | 3.87 | COc1ccc(/C=C/C(=O)c2cc(OC)ccc2O)cc1 | – | 9% | > 100 µM | 9% | 91.3% | 15.8% | 15.8% | 42.1% | –
2.1 µM | 104% | 41.7% | 36.9% | 61.1% | 11.7% | 15.3% | 3.52 | COc1ccc(O)c(C(=O)/C=C/c2c(OC)cccc2OC)c1 | ≥ 12 | 86% | > 25 µM | 52% | 103% | 14.6% | 14.6% | -7.1% | EC50 [17]: < 10 µM
2.99 µM | – | – | – | – | – | – | – | COc1ccc2c(=O)c(O)c(-c3ccc(OC)c(OC)c3)oc2c1 | 8 | – | – | – | – | – | – | – | –

Reference: ChEMBL document CHEMBL3997782, “Methoxylated 2'-hydroxychalcones as antiparasitic hit compounds” (Eur J Med Chem, 2017)
